Several values for one entry are separate records, joined by “and”; a condition that tells them apart may be missing. Identical values can stand only once.
How the values were obtained:
Hepatitis C virus [1] = test: Inhibition of HCV1b Cdelta55 NS5B polymerase; format: functional, organism-based, Hepatitis C virus subtype 1b
Hepatitis C virus [2] = test: Antiviral activity against Hepatitis C virus subtype 1b infected in human HuH7 cells by replicon assay; format: functional, organism-based, Hepacivirus hominis; conditions: genotype 1b, Huh-7
Hepatitis C virus [3] = test: Antiviral activity against Hepatitis C virus subtype 2a infected in human HuH7 cells by replicon assay; format: functional, organism-based, Hepacivirus hominis, genotype 2a, Huh-7
How it was run: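 Full-length HCV genotype 2a infectivity assay; EC50 determined.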

Hepatitis C virus [4] = test: Inhibition of wild type HCV con1 Cdelta55 NS5B polymerase; format: functional, Hepacivirus hominis; conditions: isolate Con1
How it was run: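 Recombinant NS5B truncated by 55 C-terminal residues (ΔC55), genotype 1b HCV; IC50 determined from enzyme inhibition.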

Hepatitis C virus [5] = test: Inhibition of HCV con1 Cdelta55 NS5B polymerase G152E mutant; format: functional, Hepacivirus hominis; conditions: isolate Con1
How it was run: (§1)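 IC50 determined on isolated recombinant NS5B polymerase carrying a single P156S or G152E substitution. These substitutions were identified in replicon colonies selected with […]. Wild-type enzyme was run alongside as the reference.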

Hepatitis C virus [6] = test: Inhibition of HCV con1 Cdelta55 NS5B polymerase P156S mutant; format: functional, Hepacivirus hominis; conditions: isolate Con1; how it was run: as §1
Hepatitis C virus [7] = test: Inhibition of HCV1b Cdelta21 NS5B polymerase; format: functional, Hepatitis C virus subtype 1b
Hepatitis C virus [8] = test: Inhibition of HCV2a Cdelta21 NS5B polymerase; format: functional, Hepatitis C virus subtype 2a
[9] = Inhibition of HCV2b Cdelta21 NS5B polymerase; parameters: species or system Hepatitis C virus subtype 2b
[10] = Inhibition of HCV3a Cdelta21 NS5B polymerase; parameters: species or system Hepatitis C virus subtype 3a
[11] = Half life in rat plasma at 3 mg/kg, iv; format: ADME, organism-based; parameters: dose 3 mg/kg, route intravenous
How it was run: (§2)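 Rat, single intravenous dose of 3 mg/kg; plasma sampled for half-life, volume of distribution and turnover (clearance).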

[12] = Volume of distribution in rat at 3 mg/kg, iv; format: ADME, organism-based; parameters: dose 3 mg/kg, route intravenous; conditions: in vivo; how it was run: as §2
[13] = Protein binding in rat serum; format: ADME, cell-free; conditions: read-out: PB
How it was run: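 Binding to rat serum proteins measured.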

[14] = AUC in rat plasma at 3 mg/kg, po; format: ADME, organism-based; parameters: dose 3 mg/kg, route oral
How it was run: (§3)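 Rat, oral dose of 3 mg/kg; plasma exposure (AUC) measured and oral bioavailability derived.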

[15] = Oral bioavailability in rat at 3 mg/kg; format: ADME, organism-based; conditions: in vivo; how it was run: as §3
[16] = Bioavailability in intramuscular dosed rat; format: ADME, organism-based; conditions: in vivo, im
How it was run: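 Rat, intramuscular administration; plasma exposure measured to derive bioavailability.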

[17] = Metabolic stability in rat assessed as compound turnover at 3 mg/kg, iv; format: ADME, organism-based; parameters: dose 3 mg/kg, route intravenous; conditions: in vivo, read-out: Stability; how it was run: as §2
[18] = Hepatitis C virus, genotype 2a, Huh-7

| Compound | IC50 (Hepatitis C virus [1]) [nM] | EC50 (Hepatitis C virus [2]) [µM] | other results |
| --- | --- | --- | --- |
| O=C(Nc1cscc1-c1nc(O)c(O)c(C(=O)O)n1)NS(=O)(=O)c1ccccc1Cl | 78 | 2.6 | EC50 (Hepatitis C virus [3]; [18]): 6.6 µM |
| O=C(Nc1cscc1-c1nc(O)c(O)c(C(=O)O)n1)NS(=O)(=O)c1ccc(Cl)cc1 | 85 | 26 | – |
| O=C(Cc1ccccc1Cl)Nc1cscc1-c1nc(O)c(O)c(C(=O)O)n1 | 2610 | – | – |
| O=C(NCc1ccccc1)Nc1cscc1-c1nc(O)c(O)c(C(=O)O)n1 | 873 | – | – |
| CS(=O)(=O)NC(=O)Nc1cscc1-c1nc(O)c(O)c(C(=O)O)n1 | 426 | – | – |
| CC(C)(C)OC(=O)Nc1cscc1-c1nc(O)c(O)c(C(=O)O)n1 | 8280 | – | – |
| Cn1c(-c2cccs2)nc(C(=O)O)c(O)c1=O | – | – | IC50 (Hepatitis C virus [4]): 4600 nM; IC50 (Hepatitis C virus [5]): 3200 nM; IC50 (Hepatitis C virus [6]): 5600 nM |
| O=C(Nc1cscc1-c1nc(O)c(O)c(C(=O)O)n1)NS(=O)(=O)c1ccc2ccccc2c1 | 48 | 32 | – |
| O=C(O)c1nc(-c2ccccc2)nc(O)c1O | 30000 | – | – |
| O=C(O)c1nc(-c2cccs2)nc(O)c1O | 2600 | – | – |
| O=C(NCc1ccccc1Cl)Nc1cscc1-c1nc(O)c(O)c(C(=O)O)n1 | 258 | – | – |
| O=C(Nc1cscc1-c1nc(O)c(O)c(C(=O)O)n1)NS(=O)(=O)c1cccc(Cl)c1Cl | 12 | 2.4 | EC50 (Hepatitis C virus [3]; [18]): 4.9 µM |
| O=C(Nc1cscc1-c1nc(O)c(O)c(C(=O)O)n1)NS(=O)(=O)c1ccccc1Br | 74 | 3.4 | IC50 (Hepatitis C virus [4]): 60 nM; IC50 (Hepatitis C virus [5]): 400 nM; IC50 (Hepatitis C virus [6]): 70 nM |
| O=C(Nc1cscc1-c1nc(O)c(O)c(C(=O)O)n1)OCc1ccccc1 | 326 | – | – |
| O=C(Nc1cscc1-c1nc(O)c(O)c(C(=O)O)n1)NS(=O)(=O)c1cccc2ccccc12 | 36 | 3.6 | EC50 (Hepatitis C virus [3]; huh-7): 3.7 µM and 9.6 µM; IC50 (Hepatitis C virus [7]): 5.6 nM; IC50 (Hepatitis C virus [8]): 2.1 nM; IC50 [9]: 5.8 nM; IC50 [10]: 3.9 nM; half-life [11]: 900 min; Vd [12]: 0.1 L/kg; fraction unbound [13]: < 0.01; AUC [14]: 3.3 µM·h; bioavailability [15]: 2%; bioavailability [16]: 89%; IC50 (Hepatitis C virus [4]): 40 nM; IC50 (Hepatitis C virus [5]): 300 nM; clearance [17]: 0.2 mL/min/kg |
| O=C(O)c1nc(-c2ccsc2)nc(O)c1O | 6150 | – | – |
| O=C(Nc1cscc1-c1nc(O)c(O)c(C(=O)O)n1)NS(=O)(=O)c1cccc(Br)c1 | 38 | 37 | – |
| O=C(Nc1cscc1-c1nc(O)c(O)c(C(=O)O)n1)NS(=O)(=O)c1ccccc1 | 62 | 32 | – |
| Cc1ccccc1S(=O)(=O)NC(=O)Nc1cscc1-c1nc(O)c(O)c(C(=O)O)n1 | 47 | 16 | – |
| O=C(Nc1sccc1-c1nc(O)c(O)c(C(=O)O)n1)OCc1ccccc1 | 343 | – | – |
| O=C(NCc1ccccc1Cl)Nc1ccsc1-c1nc(O)c(O)c(C(=O)O)n1 | – | – | IC50 (Hepatitis C virus [4]): 180 nM; IC50 (Hepatitis C virus [5]): 800 nM; IC50 (Hepatitis C virus [6]): 170 nM |

— ChEMBL document CHEMBL1154335, “2-(3-Thienyl)-5,6-dihydroxypyrimidine-4-carboxylic acids as inhibitors of HCV NS5B RdRp” (Bioorg Med Chem Lett, 2009)
